Reference: ChEMBL document CHEMBL1141112, “Synthesis and antiinflammatory activity of coumarin derivatives” (J Med Chem, 2005)
Active and inactive are the calls of the source. The rule behind the calls is not given here.

How the values were obtained:
[1] = Superoxide radical scavenging activity at 1 mM upon incubation for 2 min at RT in pH 7.4 with PMS, NADH and NBT by nitroblue tetrazolium method; no action
[2] = Percent heme protein dependent lipid peroxidation (0.1 mM) upon incubation for 10 min at 37 degree C. in pH 7.4 with arachidonic acid and H2O2; no action; type: functional
How it was run: (§1)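 Heme 50 μM, arachidonic acid 0.4 mM, test compound and H2O2 0.5 mM incubated together for 10 min at 37 °C in KH2PO4–KOH buffer (50 mM, pH 7.4). Tested at 0.1 and 1 mM. At least triplicate; absorbance SD under 10% of mean.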

[3] = Percent heme protein dependent lipid peroxidation at (1 mM) upon incubation for 10 min at 37 degree C. in pH 7.4 with arachidonic acid and H2O2; type: functional; how it was run: as §1
[4] = test system: Rattus norvegicus; assay: Percent inhibition of carrageenan 2% (0.1 mL intradermal) induced paw edema at the i.p. dose of 0.01 m mol/kg in fisher 344 rats; n=5; type: functional
How it was run: (§2)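 Right hind paw edema in Fischer 344 rats (150–200 g) induced by intradermal 0.1 mL 2% carrageenin in water. Rats killed 3.5 h after carrageenin; injected minus uninjected paw weight compared with water-treated controls and expressed as percent inhibition. Mean of two experiments, five animals per group; Student's t-test.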

[5] = target: T1, Seed linoleate 13S-lipoxygenase-1 (Glycine max, UniProt P08170); assay: Inhibitory concentration against soybean lipoxygenase upon incubation with sodium linoleate (0.1 mM) at RT
T1 sequence (P08170 whole entry): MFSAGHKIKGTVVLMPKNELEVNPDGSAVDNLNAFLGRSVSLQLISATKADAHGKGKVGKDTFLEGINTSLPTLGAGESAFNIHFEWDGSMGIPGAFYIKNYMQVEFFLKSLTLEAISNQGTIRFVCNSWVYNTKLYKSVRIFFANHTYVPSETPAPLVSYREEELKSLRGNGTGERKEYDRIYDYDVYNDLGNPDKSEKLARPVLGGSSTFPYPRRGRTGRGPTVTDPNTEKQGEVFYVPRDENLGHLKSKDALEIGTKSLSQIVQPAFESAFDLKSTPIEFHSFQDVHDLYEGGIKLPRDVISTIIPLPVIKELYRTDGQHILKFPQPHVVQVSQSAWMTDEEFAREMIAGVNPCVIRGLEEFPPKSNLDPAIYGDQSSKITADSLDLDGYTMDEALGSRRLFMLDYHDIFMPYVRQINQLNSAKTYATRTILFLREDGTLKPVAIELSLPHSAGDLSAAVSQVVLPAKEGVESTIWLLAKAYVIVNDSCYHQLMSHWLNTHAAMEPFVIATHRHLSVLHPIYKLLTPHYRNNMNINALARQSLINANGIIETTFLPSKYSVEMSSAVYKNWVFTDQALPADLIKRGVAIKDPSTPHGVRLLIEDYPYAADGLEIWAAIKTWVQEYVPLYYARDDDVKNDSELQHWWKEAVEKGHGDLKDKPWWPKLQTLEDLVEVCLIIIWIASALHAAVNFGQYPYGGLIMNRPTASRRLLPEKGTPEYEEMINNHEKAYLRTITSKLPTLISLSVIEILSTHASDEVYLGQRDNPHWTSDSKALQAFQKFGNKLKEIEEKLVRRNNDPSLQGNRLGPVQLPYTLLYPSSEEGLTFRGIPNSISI
How it was run: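 Soybean lipoxygenase (0.2 mL enzyme solution, 1/3 ×10^4 w/v in saline) incubated at room temperature with test compounds in ethanol and sodium linoleate 0.1 mM as substrate. Conversion to 13-hydroperoxylinoleic acid followed at 234 nm and compared with NDGA as standard inhibitor. Run at least in triplicate; SD of absorbance under 10% of mean.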

[6] = Percent heme protein dependent lipid peroxidation at (0.1 mM) upon incubation for 10 min at 37 degree C. in pH 7.4 with arachidonic acid and H2O2; type: functional; how it was run: as §1
[7] = test system: Rattus norvegicus; assay: Onset of arthritis measured as arthritic score at i.p. dose of 0.001 m mol/kg in rats injected intradermally with Freund's adjuvant after 22 days; type: functional
How it was run: (§3)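 Fischer 344 rats, five per group, given Freund's adjuvant (0.6 mg desiccated Mycobacterium butyricum in 0.1 mL liquid paraffin) intradermally at tail base. Compound given ip at 0.001 mmol/kg from day 0, every other day for 24 days; absolute controls got vehicle only. Score: one point per inflamed wrist/ankle plus one per involved phalangeal joint, max five per limb, every 2 days from day 14. Run in duplicate.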

[8] = test system: Rattus norvegicus; assay: Onset of arthritis measured as arthritic score at i.p. dose of 0.001 m mol/kg in rats injected intradermally with Freund's adjuvant after 12 days; type: functional; how it was run: as §3
[9] = test system: Rattus norvegicus; assay: Onset of arthritis measured as arthritic score at i.p. dose of 0.001 m mol/kg in rats injected intradermally with Freund's adjuvant after 4 days; type: functional; how it was run: as §3
[10] = test system: Rattus norvegicus; assay: Onset of arthritis measured as arthritic score at i.p. dose of 0.001 m mol/kg in rats injected intradermally with Freund's adjuvant after 6 days; type: functional; how it was run: as §3
[11] = test system: Rattus norvegicus; assay: Percent change in body weight of (FA) adjuvant induced rats at i.p. dose of 0.001 m mol/kg after 24 days; type: functional
[12] = test system: Rattus norvegicus; assay: Onset of arthritis measured as arthritic score at i.p. dose of 0.001 m mol/kg in rats injected intradermally with Freund's adjuvant after 24 days; type: functional; how it was run: as §3
[13] = test system: Rattus norvegicus; assay: Onset of arthritis measured as arthritic score at i.p. dose of 0.001 m mol/kg in rats injected intradermally with Freund's adjuvant after 14 days; type: functional; how it was run: as §3
[14] = Superoxide radical scavenging activity at 1 mM upon incubation for 2 min at RT in pH 7.4 with PMS, NADH and NBT by nitroblue tetrazolium method
[15] = test system: Rattus norvegicus; assay: Onset of arthritis measured as arthritic score at i.p. dose of 0.001 m mol/kg in rats injected intradermally with Freund's adjuvant after 2 days; type: functional; how it was run: as §3
[16] = test system: Rattus norvegicus; assay: Onset of arthritis measured as arthritic score at i.p. dose of 0.001 m mol/kg in rats injected intradermally with Freund's adjuvant after 20 days; type: functional; how it was run: as §3
[17] = test system: Rattus norvegicus; assay: Onset of arthritis measured as arthritic score at i.p. dose of 0.001 m mol/kg in rats injected intradermally with Freund's adjuvant after 8 days; type: functional; how it was run: as §3
[18] = test system: Rattus norvegicus; assay: Onset of arthritis measured as arthritic score at i.p. dose of 0.001 m mol/kg in rats injected intradermally with Freund's adjuvant after 10 days; type: functional; how it was run: as §3
[19] = test system: Rattus norvegicus; assay: Onset of arthritis measured as arthritic score at i.p. dose of 0.001 m mol/kg in rats injected intradermally with Freund's adjuvant after 0 days; type: functional; how it was run: as §3
[20] = test system: Rattus norvegicus; assay: Onset of arthritis measured as arthritic score at i.p. dose of 0.001 m mol/kg in rats injected intradermally with Freund's adjuvant after 18 days; type: functional; how it was run: as §3
[21] = test system: Rattus norvegicus; assay: Onset of arthritis measured as arthritic score at i.p. dose of 0.001 m mol/kg in rats injected intradermally with Freund's adjuvant after 16 days; type: functional; how it was run: as §3
[22] = test system: Rattus norvegicus; assay: Duration of paralysis in rats (injected i.p. with 10 mg/1 mL/g of zoxazolamine) at i.p. dose of 0.001 m mol/kg after 24 days; type: functional
How it was run: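 Fischer 344 rats, groups of five, given Freund's Adjuvant intradermally at tail base; compound ip 0.001 mmol/kg from day zero every other day for 24 days. On day 24, ≥12 h after last dose, zoxazolamine ip 10 mg/1 mL/g as aqueous Tween 80 suspension; paralysis duration timed. Run in duplicate.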

[23] = test system: Rattus norvegicus; assay: Percent inhibition of carrageenan 2% (0.1 mL intradermal) induced paw edema at the i.p. dose of 0.01 m mol/kg in fisher 344 rats; n=5; no action; type: functional, organism-based; how it was run: as §2
[24] = test system: Rattus norvegicus; assay: Onset of arthritis measured as arthritic score at p.o. dose of 80 mg/kg in rats injected intradermally with Freund's adjuvant after 24 days; type: functional; conditions: route oral
[25] = Percent heme protein dependent lipid peroxidation (1 mM) upon incubation for 10 min at 37 degree C. in pH 7.4 with arachidonic acid and H2O2; no action; type: functional; how it was run: as §1
[26] = target: Prostaglandin G/H synthase 1 (Homo sapiens) (UniProt P23219); conditions: at 1 mM
[27] = target: T1, Seed linoleate 13S-lipoxygenase-1; assay: Inhibitory concentration against soybean lipoxygenase upon incubation with sodium linoleate (0.1 mM) at RT; no action

Prostaglandin G/H synthase 1 (Homo sapiens), sequence (P23219 whole entry): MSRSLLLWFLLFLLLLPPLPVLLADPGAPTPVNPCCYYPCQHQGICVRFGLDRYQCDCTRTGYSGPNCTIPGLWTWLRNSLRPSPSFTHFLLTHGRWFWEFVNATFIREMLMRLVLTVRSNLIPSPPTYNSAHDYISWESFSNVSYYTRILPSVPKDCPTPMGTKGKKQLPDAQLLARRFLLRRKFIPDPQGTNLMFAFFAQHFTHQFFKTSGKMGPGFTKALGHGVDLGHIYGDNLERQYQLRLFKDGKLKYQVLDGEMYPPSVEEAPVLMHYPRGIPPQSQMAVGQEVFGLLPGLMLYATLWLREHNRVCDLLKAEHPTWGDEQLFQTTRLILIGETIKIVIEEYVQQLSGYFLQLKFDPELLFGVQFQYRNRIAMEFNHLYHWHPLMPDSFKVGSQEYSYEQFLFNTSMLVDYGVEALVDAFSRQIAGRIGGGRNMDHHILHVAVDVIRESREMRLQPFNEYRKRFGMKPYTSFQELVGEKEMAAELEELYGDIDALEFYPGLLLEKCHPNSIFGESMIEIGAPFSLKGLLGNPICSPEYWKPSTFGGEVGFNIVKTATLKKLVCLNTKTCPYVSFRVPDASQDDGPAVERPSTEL

| Compound | Scavenging Activity [1] | Lipid peroxidation [2] | Lipid peroxidation [3] [%] | Inhibition [4] [%] | IC50 [5] [µM] | Lipid peroxidation [6] | Scavenging Activity [14] [%] | other results |
| --- | --- | --- | --- | --- | --- | --- | --- | --- |
| CCNCc1c(O)ccc2ccc(=O)oc12 | No action | No action | 5.5 | 53.6 | 52 | – | – | – |
| CC(Cc1ccc(O)c(O)c1)C(C)Cc1ccc(O)c(O)c1 (stereo not drawn) | inactive | – | 26.1 | – | – | inactive | – | – |
| O=c1ccc2ccc(O)cc2o1 [UMBELLIFERONE] | – | – | 26.1 | – | 43 | 14.6% | 80.6 | Arthritic score [7]: 5.2; Arthritic score [8]: 0; Arthritic score [9]: 0; Arthritic score [10]: 0; Change of body weight [11]: 18.6%; Arthritic score [12]: 4; Arthritic score [13]: 1.2; Arthritic score [15]: 0; Arthritic score [16]: 2.6; Arthritic score [17]: 0; Arthritic score [18]: 0; Arthritic score [19]: 0; Arthritic score [20]: 1.8; Arthritic score [21]: 1.2; Paralysis [22]: 232.5 min; inhibition [23]: No Action |
| CCCCC1C(=O)N(c2ccccc2)N(c2ccccc2)C1=O [PHENYLBUTAZONE] | – | – | – | – | – | – | – | Arthritic score [24]: 9 |
| CC(C)CNCc1c(O)ccc2ccc(=O)oc12 | – | No action | – | 55.4 | 47 | – | 33.3 | Lipid peroxidation [25]: No action |
| COc1ccc2c(c1)c(CC(=O)O)c(C)n2C(=O)c1ccc(Cl)cc1 [INDOMETHACIN] | – | – | – | 47 | – | – | – | – |
| CN1COc2ccc3ccc(=O)oc3c2C1 | – | No action | – | 53.6 | 42 | – | – | Lipid peroxidation [25]: No action |
| O=c1ccc2ccc(O)c(CN3CCNCC3)c2o1 | No action | – | 21.9 | 77.7 | 100 | 19.5% | – | inhibition [26]: 11%; Arthritic score [7]: 4.8; Arthritic score [8]: 0; Arthritic score [9]: 0; Arthritic score [10]: 0; Change of body weight [11]: 18.4%; Arthritic score [12]: 5.8; Arthritic score [13]: 1.2; Arthritic score [15]: 0; Arthritic score [16]: 3; Arthritic score [17]: 0; Arthritic score [18]: 0; Arthritic score [19]: 0; Arthritic score [20]: 3.2; Arthritic score [21]: 0; Paralysis [22]: 292 min |
| CCCCCNCc1c(O)ccc2ccc(=O)oc12 | No action | – | 5.7 | 52.7 | 59 | 8.6% | – | – |
| O=C(O)/C=C/c1ccc(O)c(O)c1 | – | inactive | 5.5 | – | – | – | 86.1 | – |
| CC(=O)CC(c1ccccc1)c1c(O)c2ccccc2oc1=O (stereo not drawn) [WARFARIN] | – | No action | – | 41 | – | – | 25 | IC50 [27]: No Action; Lipid peroxidation [25]: No action |
| O=c1ccc2ccc(O)c(CNCCc3ccccc3)c2o1 | – | – | 5.5 | 31.2 | 41 | 18.2% | 22.2 | – |
| NCCNCc1c(O)ccc2ccc(=O)oc12 | No action | No action | 22.1 | 56 | > 1000 | – | – | – |
| O=c1ccc2ccc(O)c(CN3CCOCC3)c2o1 | – | – | 19.9 | 75.7 | > 1000 | 19.5% | 58.3 | inhibition [26]: 32%; Arthritic score [7]: 4.25; Arthritic score [8]: 0; Arthritic score [9]: 0; Arthritic score [10]: 0; Change of body weight [11]: 7%; Arthritic score [12]: 3.5; Arthritic score [13]: 1.2; Arthritic score [15]: 0; Arthritic score [16]: 3.25; Arthritic score [17]: 0; Arthritic score [18]: 0; Arthritic score [19]: 0; Arthritic score [20]: 2.5; Arthritic score [21]: 1.25; Paralysis [22]: 212 min |
| NCCCNCc1c(O)ccc2ccc(=O)oc12 | – | No action | – | 53.4 | > 1000 | – | 50 | Lipid peroxidation [25]: No action |
| O=c1ccc2ccccc2o1 [COUMARIN] | – | – | 19.2 | 30.2 | – | 9.1% | 88.9 | – |
| O=c1ccc2ccc(O)c(CN3CCCCC3)c2o1 | No action | No action | 7.6 | 47.4 | 37 | – | – | – |
| CCCCCN(CCCCC)Cc1c(O)ccc2ccc(=O)oc12 | No action | No action | 13.7 | 46.2 | 13 | – | – | – |
| O=c1ccc2ccc(O)c(CNCc3ccccc3)c2o1 | No action | – | 35.6 | 47.5 | 44 | 19.5% | – | – |
